Hits are enriched below; roughly 1.9% of the tested compounds scored in any of these assays.
CaV13 FRET inh = Primary screen for inhibitors of IQ motif and Ca2+-dependent inactivation inhibitor domain binding in CACNA1D, Förster resonance energy transfer in living cells, …; HEK cells, CFP/YFP FRET ICDI-IQ, plate reader, 10 min; percent FRET-ratio fall versus neutral wells; inhibition, % at 12.3 µM; 340,000 tested, 0.098% active; AID 743397;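 active = mean replicate inhibition of at least 30% and at least 1% of replicates passing that level; inconclusive = only one of the two criteria is met; inactive = neither criterion is met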
LANA-H2B inh = blocks KSHV LANA binding to histone H2A/H2B; 320,000 tested, 0.6% active; Q9QR71; inhibition, % (concentration not given with the values); cell-free LANA-H2A/H2B peptide, fluorescence polarization; in the data active = inhibition mostly above about 10%, no sharp cut-off; inactive = mostly below about 6.7%
HDAC3 inhib = inhibitors of human histone deacetylase 3; recombinant HDAC3, fluorogenic peptide/trypsin coupled, fluorescence; AID 2718; 320,000 tested, 0.15% active; O15379; inhibition, % at 8.3 µM; in the data active = inhibition above about 26%, passing the limit was not always enough; inconclusive = no clear call, values can overlap the other calls
Runt-CBFb FRET = inhibitors of human RUNX1 Runt domain binding to CBFb. Cerulean-Runt/Venus-CBFb FRET ratio 530/480, 1 h. 220,000 tested, 0.46% active. inhibition, % at 20 µM. Q01196+Q13951;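 active = inhibition over about 50% at 20 µM in the single-dose screen, limit read from the data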
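Schedule: protein complex preformed 1 h, compound exposure 1 h, room temperature, dark; test system: Cerulean-labeled Runt domain protein; amount: 100 nM per protein; buffer or medium: Tris 50 mM pH 7.5, KCl, K2SO4, 0.01% BSA; read-out: loss of energy transfer signal; detection: FRET fluorescence; controls: 5 µM unlabeled CBFb as full-inhibition high control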
Runt-SMMHC FRET = Runt domain-CBFb-SMMHC interaction inhibition; Q01196+Q13951; Cerulean-Runt/Venus-CBFb-SMMHC FRET ratio 530/480, 1 h; inhibition, % at 20 µM; 220,000 tested, 0.74% active;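 active = mean inhibition across duplicate retests at 20 µM reaching about 50%, limit read from the data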;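 note: inhibitors lower the FRET ratio by blocking Runt binding to CBFb-SMMHC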
RanGTP-Impb inh = disruptors of Ran-importin-beta complex formation – biochemical, FRET, CFP-Ran, YFP-importin-beta, homogeneous, primary screen | cell-free CFP-Ran/YFP-importin-beta FRET ratio | inhibition, % (no concentration beside the values) | 300,000 tested, 1.1% active | AID 2216;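 active = more than half of the replicate wells show a fall in the fluorescence ratio signal beyond about 16%, limit read from the data, passing the limit was not always enough; inconclusive = exactly half of the replicate wells pass the set limit; inactive = fewer than half of replicates pass the limit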
A number is an active result.

Screening COC(CN(C)C(=O)c1ccc(CS(=O)(=O)c2ccccc2C)o1)OC returned CaV13 FRET inh inactive, LANA-H2B inh 14, HDAC3 inhib inactive and RanGTP-Impb inh inactive.
For Cc1oc(/N=C/c2ccccc2)c(C#N)c1C the results were CaV13 FRET inh inactive, LANA-H2B inh inactive, HDAC3 inhib inactive and RanGTP-Impb inh inactive.
For OCCCc1nc2n(n1)C(c1ccccc1Cl)C=C(c1cccs1)N2 (stereo not given) the results were LANA-H2B inh inactive, HDAC3 inhib inactive, Runt-CBFb FRET inactive, Runt-SMMHC FRET 77.6 and RanGTP-Impb inh 34.0.
`COc1ccc(N2CSC3=C(C#N)C(c4cccs4)CC(=O)N3C2)cc1` (stereo not given) gave CaV13 FRET inh inactive, LANA-H2B inh inactive, HDAC3 inhib inconclusive, Runt-CBFb FRET inactive, Runt-SMMHC FRET inactive and RanGTP-Impb inh inactive.
For COc1cccc2c(=O)c3c(cnn3C)n(C)c12 the results were CaV13 FRET inh 35.3, LANA-H2B inh inactive, HDAC3 inhib inactive, Runt-CBFb FRET inactive, Runt-SMMHC FRET 62.0 and RanGTP-Impb inh 125.8.
Screening CCOC(=O)c1c(C(F)(F)F)nc2ncccn12 returned CaV13 FRET inh inactive, LANA-H2B inh inactive, HDAC3 inhib inactive, Runt-CBFb FRET inactive, Runt-SMMHC FRET inactive and RanGTP-Impb inh inactive.
For O=C(CCc1c[nH]c2ccccc12)N1CCCCCCC1 the results were CaV13 FRET inh inactive, LANA-H2B inh 60, HDAC3 inhib inactive and RanGTP-Impb inh inactive.
Screening Cc1cc(-c2nn(-c3ccccc3F)cc2CN2CCC(O)CC2)c(C)s1 returned CaV13 FRET inh inactive, LANA-H2B inh 33.5, HDAC3 inhib inactive, Runt-CBFb FRET inactive, Runt-SMMHC FRET inactive and RanGTP-Impb inh inactive.
`CCOC(=O)COn1c(=O)c(-c2cccs2)[n+]([O-])c2ccccc21` gave CaV13 FRET inh inactive, LANA-H2B inh inactive, HDAC3 inhib 52.6, Runt-CBFb FRET inactive, Runt-SMMHC FRET inactive and RanGTP-Impb inh inactive.
COc1ccc(-c2nn3cnnc3s2)cc1OC was read as CaV13 FRET inh inactive, LANA-H2B inh inactive, HDAC3 inhib inactive, Runt-CBFb FRET inactive, Runt-SMMHC FRET inactive and RanGTP-Impb inh inactive.
`Cc1cc(N)n2nc(C)c(-c3ccccc3)c2n1` gave CaV13 FRET inh inactive, LANA-H2B inh inactive, HDAC3 inhib inactive, Runt-CBFb FRET 94.7, Runt-SMMHC FRET inactive and RanGTP-Impb inh inconclusive.
`COc1ccc(-n2c(=S)[nH]c3cc(C(=O)Nc4ccc(OC)c(OC)c4)ccc3c2=O)cc1` gave CaV13 FRET inh inactive, LANA-H2B inh 126, HDAC3 inhib inactive, Runt-CBFb FRET inactive, Runt-SMMHC FRET inactive and RanGTP-Impb inh inactive.
Screening N=c1c(C(=O)NCCN2CCOCC2)cc2c(=O)n3ccccc3nc2n1CCc1ccccc1 returned CaV13 FRET inh inactive, LANA-H2B inh inactive, HDAC3 inhib inactive and RanGTP-Impb inh 156.
`COc1ccc(NC(=O)CN2C(=O)C(C)SC(C)C2=O)c(OC)c1` (stereo not given) gave CaV13 FRET inh inactive, LANA-H2B inh inactive, HDAC3 inhib inactive, Runt-CBFb FRET inactive, Runt-SMMHC FRET inactive and RanGTP-Impb inh inactive.
Screening CCOC(=O)/C(C#N)=C(C)/C=C1\Sc2ccccc2N1CC returned CaV13 FRET inh inactive, LANA-H2B inh inactive, HDAC3 inhib inactive, Runt-CBFb FRET inactive, Runt-SMMHC FRET inactive and RanGTP-Impb inh 19.4.
Screening COc1[nH]c(/N=C/c2ccccc2)c(C#N)c1C#N returned CaV13 FRET inh inactive, LANA-H2B inh 44, HDAC3 inhib inactive, Runt-CBFb FRET inactive, Runt-SMMHC FRET inactive and RanGTP-Impb inh inactive.
O=C(COc1ccccc1)NCC(=O)N/N=C/c1cccs1 was read as CaV13 FRET inh inactive, LANA-H2B inh 55, HDAC3 inhib inactive and RanGTP-Impb inh inactive.
Screening Brc1ccc(-c2ccc(/C=N/Nc3nncc(-c4ccccc4)n3)o2)cc1 returned CaV13 FRET inh inactive, LANA-H2B inh inactive, HDAC3 inhib inactive, Runt-CBFb FRET inactive, Runt-SMMHC FRET inactive and RanGTP-Impb inh inactive.
`C=CCNC(=O)/C(C#N)=C/c1c(N2CCCCCC2)nc2ccccn2c1=O` gave CaV13 FRET inh inactive, LANA-H2B inh inactive, HDAC3 inhib inactive and RanGTP-Impb inh inactive.
`Cc1cccc(-n2c(N)c(C(=O)NCCN3CCOCC3)c3nc4ccccc4nc32)c1` gave LANA-H2B inh inactive, HDAC3 inhib inactive, Runt-CBFb FRET 79, Runt-SMMHC FRET 61 and RanGTP-Impb inh 85.
Screening CCCCn1nc(NC(=O)c2cccs2)c2cc3ccccc3nc21 returned CaV13 FRET inh inactive, LANA-H2B inh inactive, HDAC3 inhib inactive, Runt-CBFb FRET inactive, Runt-SMMHC FRET 63.4 and RanGTP-Impb inh 73.5.
For Cc1cc(N2CC(C)OC(C)C2)nc(C(C)C)n1 (stereo not given) the results were CaV13 FRET inh inactive, LANA-H2B inh active, HDAC3 inhib inactive, Runt-CBFb FRET inactive, Runt-SMMHC FRET inactive and RanGTP-Impb inh inactive.
Screening COc1ccc(-c2nnc(SCC3CCCO3)n2C)cc1 (stereo not given) returned CaV13 FRET inh inactive, LANA-H2B inh inactive, HDAC3 inhib inactive, Runt-CBFb FRET inactive, Runt-SMMHC FRET inactive and RanGTP-Impb inh inactive.
Screening COCCNc1nc(SC)nc2sc3c(c12)CCN(C)C3 returned CaV13 FRET inh inactive, LANA-H2B inh inactive, HDAC3 inhib inactive and RanGTP-Impb inh inactive.
For Cc1c(NC(=O)Nc2ccccc2C(F)(F)F)c(=O)n(-c2ccccc2)n1C the results were CaV13 FRET inh inactive, LANA-H2B inh inactive, HDAC3 inhib inactive and RanGTP-Impb inh inactive.
Screening C[C@@H]1CN([C@H](C)CO)C(=O)c2cc(NC(=O)Nc3ccc(F)cc3)ccc2O[C@H]1CN(C)C(=O)Nc1ccc(C(F)(F)F)cc1 returned HDAC3 inhib inactive.
`CCc1ccccc1NC(=O)CSc1nc(-c2ccccc2)nn1C(=O)c1cccc([N+](=O)[O-])c1` gave LANA-H2B inh inactive, HDAC3 inhib inactive, Runt-SMMHC FRET inactive and RanGTP-Impb inh inactive.
`C#CCNC(=O)C1=C[C@@H](c2coc3ccccc3c2=O)C[C@@H](OCc2ccc(CO)cc2)O1` gave CaV13 FRET inh inactive, LANA-H2B inh inactive, HDAC3 inhib 35.5, Runt-CBFb FRET inactive, Runt-SMMHC FRET inactive and RanGTP-Impb inh inactive.
For O=C(C[n+]1cc(-c2ccc(Br)cc2)n2c1CCCCC2)c1ccccc1 the results were CaV13 FRET inh inactive, LANA-H2B inh inactive, HDAC3 inhib inactive, Runt-CBFb FRET inactive, Runt-SMMHC FRET inactive and RanGTP-Impb inh inactive.
`COc1cc([N+](=O)[O-])ccc1N1C(=O)CC(Sc2nccc(C)n2)C1=O` (stereo not given) gave CaV13 FRET inh inactive, LANA-H2B inh 15, HDAC3 inhib inactive and RanGTP-Impb inh inactive.
`C/C(N)=C(/C#N)C(=O)COC(=O)CNC(=O)c1ccc(Cl)cc1Cl` gave CaV13 FRET inh inactive, LANA-H2B inh inactive, HDAC3 inhib inactive, Runt-CBFb FRET inactive, Runt-SMMHC FRET inactive and RanGTP-Impb inh 37.
